These results are taken from ChEMBL document CHEMBL1147842, “Novel 1,4-benzodiazepine derivatives with antiproliferative properties on tumor cell lines” (Bioorg Med Chem Lett, 2007).

What all share (format): functional, cell-based
The nature of test [1]: (§1) Antiproliferative activity against v-Src transformed mouse NIH 3T3 fibroblast after 72 hrs. The conditions noted are these: NIH3T3, 72 h. An outline of the steps: (§2)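 NIH 3T3/v-Src fibroblasts seeded at 10⁵/well, left overnight at 37°C in 5% CO₂. Compound exposure 0–150 μM for 72 h. Cells then washed in PBS, trypsinised and counted in a particle counter. Means of at least two independent experiments run in duplicate. IC₅₀ taken from a sigmoidal dose-response fit.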

A further test relates to A2058. Nature of the test: Cytotoxicity against human A2058 cells after 72 hrs by WST-1 colorimetric test. To be noted: for IC50: A2058, 72 h. In a few lines:
(§3)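 WST-1 colorimetric readout, based on cleavage by mitochondrial dehydrogenases. A2058 (4000 cells/well) or HeLa (3000 cells/well) left overnight at 37°C in 5% CO₂, then exposed to compounds at 0–150 μM for 72 h. WST-1 added for 2 h, absorbance at 450 nm read against a background control. Means of at least two independent experiments in triplicate.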
(Tetrazolium dyes change colour on reduction, which living cells bring about.)

The test system of another test is HeLa. Nature of the test: Cytotoxicity against human HeLa cells after 72 hrs by WST-1 colorimetric test. An outline of the steps: as §3
The subject of test [2] is NIH3T3. The test is described as §1. An outline of the steps:
as §2

Test [3] relates to NIH3T3. Put plainly: Antiproliferative activity against v-Src transformed mouse NIH 3T3 fibroblast at 150 uM after 72 hrs. In a few lines:
as §2

Calls of active or inactive are those of the source. No cut-off for these calls is given here.

Take `C[C@@H]1N=C(c2ccccc2)c2ccccc2N(Cc2ccc(OP(=O)(O)O)cc2)C1=O`: the IC50 in test [1] was determined as 36.6 µM; with A2058, 28.9 µM; in the test with HeLa it was 21.3 µM.
The matching figures for `CN1C(=O)CN=C(c2ccc(Cl)cc2)c2cc(Cl)ccc21` [RO-54864]: 31.9 µM, at least 100 µM and at least 100 µM.
The matching figures for `C[C@@H]1N=C(c2ccccc2)c2ccccc2N(Cc2ccc(OP(=O)(O)OCc3ccccc3)cc2)C1=O`: 49.5 µM, 61.5 µM and 40.5 µM.
As to `C[C@@H]1N=C(c2ccccc2)c2ccccc2N(Cc2ccc(CP(=O)(O)O)cc2)C1=O`, the result in the test with NIH3T3 [2], in the test on A2058 and in the test with HeLa was inactive.
`NCCCC[C@@H]1N=C(c2ccccc2)c2ccccc2N(Cc2ccc(OP(=O)(O)O)cc2)C1=O`: the IC50 was at least 80 µM in test [1], 33.8 µM in the test on A2058 and at least 80 µM with HeLa.
Turning to `C[C@@H]1N=C(c2ccccc2)c2ccccc2NC1=O`, the outcome in the test on NIH3T3 [3], in the test with A2058 and in the test on HeLa was inactive.
For the compound `NCCCC[C@@H]1N=C(c2ccccc2)c2ccccc2N(Cc2ccc(CP(=O)(O)O)cc2)C1=O`, the result in the test on NIH3T3 [2], in the test with A2058 and in the test on HeLa was inactive.
Regarding `C[C@@H]1N=C(c2ccccc2)c2ccccc2N(Cc2ccc(O)cc2)C1=O`, the IC50 in test [1] came to 38.6 µM; with A2058, 27.2 µM; with HeLa it was 29.3 µM.

By IC50 is commonly meant the point on the concentration scale where inhibition reaches its midpoint. A lower IC50 goes with inhibition by little substance.
